Laboratory results published in ChEMBL document CHEMBL2417388, “Design and synthesis of (4E)-4-(4-substitutedbenzylideneamino)-3-substituted-2,3-dihydro-2-thioxothiazole-5-carbonitrile as novel A2A receptor antagonists” (Bioorg Med Chem, 2013).
Calls of active or inactive are those of the source. The calls are words filed in the database; no cut-off is given here.

Key:
HEK293 = test: Selectivity ratio of Ki for human A1 receptor expressed in HEK293 cell membranes to Ki for human A2A receptor expressed in HEK293 cell membranes; format: cell-based
Adenosine receptor A1 = target: T1, Adenosine receptor A1 (Homo sapiens, UniProt P30542); test: Displacement of [3H]DPCPX from human A1 receptor expressed in HEK293 cell membranes after 60 mins by scintillation counting
T1 sequence (P30542 whole entry): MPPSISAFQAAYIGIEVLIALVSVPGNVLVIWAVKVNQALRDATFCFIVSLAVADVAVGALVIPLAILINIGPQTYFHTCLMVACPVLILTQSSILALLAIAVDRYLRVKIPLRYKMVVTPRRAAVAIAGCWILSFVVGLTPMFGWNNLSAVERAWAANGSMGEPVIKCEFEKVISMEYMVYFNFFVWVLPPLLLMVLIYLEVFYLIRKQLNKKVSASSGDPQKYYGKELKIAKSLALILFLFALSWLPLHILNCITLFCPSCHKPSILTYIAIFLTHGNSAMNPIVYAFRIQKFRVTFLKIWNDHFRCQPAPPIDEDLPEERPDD

Adenosine receptor A2a = Adenosine receptor A2a (Homo sapiens, UniProt P29274); test: Displacement of [3H]ZM241385 from human A2A receptor expressed in HEK293 cell membranes after 60 mins by scintillation counting
Chain of Adenosine receptor A2a (P29274 whole entry): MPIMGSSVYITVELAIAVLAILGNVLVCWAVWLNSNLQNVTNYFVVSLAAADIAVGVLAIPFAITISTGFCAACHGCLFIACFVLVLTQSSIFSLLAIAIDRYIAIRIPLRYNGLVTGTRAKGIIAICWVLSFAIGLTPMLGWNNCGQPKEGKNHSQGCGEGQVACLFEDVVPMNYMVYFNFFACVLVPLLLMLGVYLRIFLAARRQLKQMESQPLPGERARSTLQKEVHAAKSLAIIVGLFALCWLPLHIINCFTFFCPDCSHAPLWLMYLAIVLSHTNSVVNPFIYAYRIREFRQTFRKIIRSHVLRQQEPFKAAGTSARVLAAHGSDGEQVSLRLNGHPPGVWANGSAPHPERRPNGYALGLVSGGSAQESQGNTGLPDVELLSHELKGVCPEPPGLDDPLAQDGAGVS

Mus musculus [1] = test: Inhibition of haloperidol-induced catalepsy in Swiss albino mouse at 10 mg/kg, ip administered 30 mins prior haloperidol challenge measured after 120 mins; format: functional, organism-based; design: dose 10 mg/kg
Outline: (§1)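 Adult male Swiss albino mice (4–6 weeks, 20–30 g), four per group. Compound given ip at 5–20 mg/kg, with 1% acacia in saline as vehicle control. […] Catalepsy scored over time up to 120 min. Mean ± SEM, n = 4, one-way ANOVA and Kruskal–Wallis test.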

Mus musculus [2] = test: Inhibition of haloperidol-induced catalepsy in Swiss albino mouse at 5 to 20 mg/kg, ip administered 30 mins prior haloperidol challenge measured after 120 mins; format: functional, organism-based; outline: as §1

N#Cc1sc(=S)n(-c2ccccc2)c1/N=C/c1ccc(Cl)cc1
Ratio Ki (HEK293): 2950

CCn1c(/N=C/c2ccc(Br)cc2)c(C#N)sc1=S
Ratio Ki (HEK293): 0.074 | Ki (Adenosine receptor A1): 0.00074 nM

N#Cc1sc(=S)n(CCc2ccccc2)c1/N=C/c1ccc(F)cc1
Ratio Ki (HEK293): 337 | Ki (Adenosine receptor A1): 889 nM | Ki (Adenosine receptor A2a): 2.64 nM

N#Cc1sc(=S)n(CCc2ccccc2)c1/N=C/c1ccc(Br)cc1
Ratio Ki (HEK293): 3.73 | Ki (Adenosine receptor A1): 0.25 nM | Ki (Adenosine receptor A2a): 0.067 nM

CCCn1c(/N=C/c2ccc(Cl)cc2)c(C#N)sc1=S
Ratio Ki (HEK293): 0.042

CCn1c(/N=C/c2ccc(F)cc2)c(C#N)sc1=S
Ratio Ki (HEK293): 5.3e-05 | Ki (Adenosine receptor A1): 0.00059 nM

CCCn1c(/N=C/c2ccc(F)cc2)c(C#N)sc1=S
Ratio Ki (HEK293): 3390

N#Cc1sc(=S)n(-c2ccccc2)c1/N=C/c1ccc(F)cc1
Ratio Ki (HEK293): 0.13 | Ki (Adenosine receptor A1): 0.00063 nM | Ki (Adenosine receptor A2a): 0.0047 nM

N#Cc1sc(=S)n(-c2ccccc2)c1/N=C/c1ccc(Br)cc1
inhibition (Mus musculus [1]): Active | inhibition (Mus musculus [2]): Active

Nc1nc2c(cnn2CCc2ccccc2)c2nc(-c3ccco3)nn12
inhibition (Mus musculus [1]): Active | inhibition (Mus musculus [2]): Active

CCCn1c(/N=C/c2ccc(Br)cc2)c(C#N)sc1=S
Ratio Ki (HEK293): 337 | Ki (Adenosine receptor A1): 607 nM | Ki (Adenosine receptor A2a): 1.8 nM

CCCCn1c(/N=C/c2ccc(F)cc2)c(C#N)sc1=S
Ratio Ki (HEK293): 619 | Ki (Adenosine receptor A1): 16.7 nM | Ki (Adenosine receptor A2a): 0.027 nM

CCCCn1c(/N=C/c2ccc(Br)cc2)c(C#N)sc1=S
Ratio Ki (HEK293): 0.013

CCCCn1c(/N=C/c2ccc(Cl)cc2)c(C#N)sc1=S
Ratio Ki (HEK293): 2570

CCn1c(/N=C/c2ccc(Cl)cc2)c(C#N)sc1=S
Ratio Ki (HEK293): 13.8 | Ki (Adenosine receptor A1): 19.8 nM | Ki (Adenosine receptor A2a): 1.44 nM
